Screening results as filed in PubChem.
GalR3 antagonist: human GalR3 antagonism. HEK293 GalR3-CNG cAMP membrane potential fluorescence; galR3 body fused to GalR1 C-terminus. inhibition, % at 3 µM. hit rate 0.44% among 360,000. AID 651719;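 active means inhibition above the screen-wide average plus 3 SD, cut at about 13% in these data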;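 further: forskolin and galanin both at EC90 stimulate the cells; cAMP rise reported by CNG channel membrane potential dye signal; 0% = forskolin plus galanin with DMSO and 100% = forskolin alone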
Target sequence (O60755 1-299 limits assumed): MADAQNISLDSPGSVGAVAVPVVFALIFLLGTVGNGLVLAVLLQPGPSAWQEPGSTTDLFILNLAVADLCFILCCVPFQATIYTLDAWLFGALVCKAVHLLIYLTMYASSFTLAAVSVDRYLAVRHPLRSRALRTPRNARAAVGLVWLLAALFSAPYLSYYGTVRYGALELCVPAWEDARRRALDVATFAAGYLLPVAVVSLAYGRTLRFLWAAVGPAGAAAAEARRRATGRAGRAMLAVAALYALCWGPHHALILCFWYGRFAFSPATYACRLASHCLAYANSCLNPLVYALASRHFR
ARFGAP1 inh: inhibitors of rat ARFGAP1. hit rate 0.26% among 360,000. Q62848. Arfgap1-stimulated ARF1 GTP hydrolysis, GDP FP detection. inhibition, % at 16.5 µM. AID 651572;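 active means inhibition above a per-plate limit, mean inhibition of low control wells plus 3 SD, cut at about 25% in these data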;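 further: 0% = DMSO wells with enzyme and 100% = wells lacking Arfgap1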
Target sequence (Q62848 1-136 limits assumed): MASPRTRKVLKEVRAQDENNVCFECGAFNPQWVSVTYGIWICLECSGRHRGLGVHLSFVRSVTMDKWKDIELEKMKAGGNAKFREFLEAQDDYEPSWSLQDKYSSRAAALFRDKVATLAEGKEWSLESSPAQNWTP
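Material: rat Arfgap1 catalytic domain, aa 1-136; also added: human ARF1(Δ1-17)-GTP substrate; compound dosing: one concentration, 16.5 µM, DMSO 1.26%; incubation: GTP hydrolysis reaction 2 h at 25 °C; measured by: Tracer-displacement fluorescence polarization with EDTA stop, 620/688 nm; evaluation: % inhibition from polarization; repeats: one replicate per compound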
ASAP1 inh: inhibitors of human ASAP1 ArfGAP activity; ASAP1-stimulated ARF1 GTP hydrolysis, GDP FP detection; inhibition, % at 16.5 µM; Q9ULH1; hit rate 0.19% among 360,000; AID 624377; in the data active means inhibition above about 25%;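 further: 0% = vehicle with enzyme and substrate and 100% = no enzyme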
Rin1 Abl inh: inhibitors of human Rin1-Abl protein interaction | P00519+Q13671 | TR-FRET Rin1/Abl binding, biochemical | inhibition, % at 7.35 µM | hit rate 0.4% among 360,000; in the data active means inhibition above about 5%, passing the limit was not always enough
Rin1-Abl confirm: confirmation of inhibitors of human Rin1-Abl interaction; shares compounds with Rin1 Abl inh; TR-FRET Rin1-Abl binding, purified proteins; inhibition, % at 7.35 µM; hit rate 49% among 1,300; AID 602124
GFP quencher: counter-screen for Rin1-Abl inhibitors: GFP fluorescence quenchers; shares compounds with Rin1 Abl inh; inhibitors/quenchers counterscreen; inhibition, % at 6.75 µM; hit rate 8.5% among 1,300; AID 602125;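 further: ABL1-eGFP fusion protein alone without its partner RIN1-SBP; 0% = protein with vehicle and 100% = wells lacking protein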
GFP quench DR: counter-screen for Rin1-Abl inhibitors: GFP quenchers, dose response. shares compounds with Rin1 Abl inh. GFP fluorescence interference/quenching counterscreen. IC50, µM. 230 tested, under 10 active. AID 602182; call rule not given here;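 further: ABL1-eGFP fusion protein alone without its RIN1 binding partner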
Numbers without * were called inactive; / = no result given. A selection: hits, their analogues and other compounds. The true share with any hit is near 1.2%. Unless noted, no stated cut-off is given here; in the data, active means inhibition above about 6.5%; inactive means the rest.

SMILES | GalR3 antagonist | ARFGAP1 inh | ASAP1 inh | Rin1 Abl inh | Rin1-Abl confirm | GFP quencher | others
COC(=O)c1cc2c(c3c4cc(OC)ccc4n(S(=O)(=O)c4cccc(C)c4)c13)C(=O)N(C)C2 | -7.3 | -6.8 | -10.0 | / | / | /
COCc1[nH]nc2c1C(c1ccc3c(c1)OCO3)N(Cc1ccccc1)C2=O (stereo not given) | -6.1 | -1.1 | -10.0 | / | / | /
COc1ccccc1NC(=O)C(C)Sc1nccn1C (stereo not given) | -3.9 | 8.6 | 1.7 | 0.6 | / | /
CCc1cccc(NC(=O)Cn2c(=O)oc3cc(S(=O)(=O)N4CCOCC4)ccc32)c1 | 2.6 | -4.0 | 13.0 | 6.2 | / | /
COc1ccc(N=C2SCC(=O)N2CCc2ccc(OC)c(OC)c2)cc1 | -0.3 | 1.4 | -23.6 | 0.3 | / | /
Cc1cccc(CN2[C@@H](C)[C@H](c3ccccc3)Oc3cc(Br)ccc3S2(=O)=O)c1 | -6.2 | 15.1 | -0.2 | / | / | /
O=C(CCN1CCN(c2ccccc2)CC1)N/N=C/c1ccc(O)c(O)c1O | -1.5 | -25.1 | -5.2 | 18.7* | 50.6* | 13.2*
C[C@@H]1O[C@@H](O[C@@H]2[C@@H](O)[C@H](OCCc3ccc(O)c(O)c3)O[C@H](CO)[C@H]2OC(=O)/C=C/c2ccc(O)c(O)c2)[C@H](O)[C@H](O)[C@H]1O | 5.4 | 8.8 | 8.9 | 30.5* | 33.6* | 2.5
O=C(COc1ccc(Cl)cc1Br)OCC(=O)c1ccc[nH]1 | -2.8 | 2.4 | -3.7 | 8.3* | -0.8 | 3.0
COc1ccc(NC(=O)C2CCC(CNc3c(N4CCCCC4)c(=O)c3=O)CC2)cc1OC (stereo not given) | -4.5 | -8.2 | 3.2 | 4.1 | / | /
O=C(Cc1csc(N2CCOCC2)n1)N/N=C/c1ccc(O)c(O)c1O | -4.0 | -8.9 | -3.0 | 29.6* | 27.9* | 9.0*
COC(C[C@@H]1O[C@@H]1[C@@H](O)[C@H](C)OCc1ccccc1)OC | -6.2 | 3.6 | 11.3 | 3.5 | / | /
CCN1CCN(Cc2ccc(NC(=O)c3ccc(C)c(NC(=O)C(=O)c4c[nH]c5ccccc45)c3)cc2C(F)(F)F)CC1 | -7.4 | 10.7 | 9.7 | -3.7 | / | /
COC(=O)C1C(=O)C=C(Nc2ccc(F)cc2)CC1c1ccc(OC)cc1 (stereo not given) | 1.8 | 5.4 | -3.2 | 6.4* | -2.5 | 0.2
CCCCN1C(=O)N(C)C2NC(=O)NC21 (stereo not given) | -4.7 | -3.8 | 1.0 | 66.1* | 75.5* | 1.4 | GFP quench DR=>67.4
NS(=O)(=O)c1ccc(NC(=O)C2CCCN(S(=O)(=O)c3ccc(F)cc3)C2)cc1 (stereo not given) | -4.6 | -6.5 | -2.4 | 18.3* | 3.7 | -5.0
O=C(/C=C/c1ccc(O)c(O)c1)OC1C(O)CC(OC(=O)/C=C/c2ccc(O)c(O)c2)(C(=O)O)CC1O (stereo not given) | -2.7 | 11.0 | 1.0 | 23.2* | 30.9* | 2.1 | GFP quench DR=>67.6
CCCC(=O)NC(c1ccccc1OC)c1ccc2cccnc2c1O (stereo not given) | / | / | / | 7.0* | 4.8 | 3.1
COC(=O)[C@]12C[C@H](CC(=O)N3CCCC3)C(=O)N(Cc3ccccc3)C1=C[C@H](C(C)C)O[C@@H]2C1CC1 | -6.1 | 3.0 | -3.4 | / | / | /
CC1=NN(c2ccccc2)C(=O)/C1=C/c1ccc(Cl)cc1 | -7.9 | 27.7* | -9.7 | 12.4* | 0.2 | 2.4
O=C(NCCOc1nc(N2CCOCC2)nc(N2CCOCC2)n1)Nc1ccccc1 | -0.3 | 2.2 | -1.1 | 6.9* | 2.1 | -1.9
C[C@@H]1O[C@@H](OC[C@H]2O[C@@H](Oc3c(-c4ccc(O)c(O)c4)oc4cc(O)cc(O)c4c3=O)[C@H](O)[C@@H](O)[C@@H]2O)[C@H](O)[C@H](O)[C@H]1O | / | 2.2 | 4.6 | 15.0* | 20.5* | 1.9 | GFP quench DR=>67.5
O=c1[nH]cnc2c1C(c1ccccc1)c1c(nc[nH]c1=O)O2 | -8.4 | 7.3 | -1.9 | 22.9* | 43.7* | -0.1 | GFP quench DR=>67.6
CNC(=O)C[C@H]1C(=O)N(Cc2ccccc2)C[C@@H]1Cc1ccccc1 | -3.1 | -3.2 | 12.6 | 8.2* | -0.5 | -0.8
Cc1ccccc1N1CC(C(=O)Nc2ccc(S(=O)(=O)N3CCCCC3)cc2)CC1=O (stereo not given) | -9.6 | 12.5 | 0.8 | 7.7* | 7.5* | -1.7
COC(=O)[C@]1(Cc2ccccc2)NC=C(C(=O)c2ccccc2)[C@@H]1c1cccs1 | 0.8 | 8.1 | 13.7 | / | / | /
CC1=NN(c2ccc(C(=O)O)cc2)C(=O)/C1=C/c1ccc(-c2ccccc2F)o1 | / | / | / | 2.9 | / | /
